Three compounds from ChEMBL document CHEMBL3232782, “1,2,3,4,8,9,10,11-octahydrobenzo[j]phenanthridine-7,12-diones as new leads against Mycobacterium tuberculosis” (J Med Chem, 2014) can be followed below.

Structures are written as SMILES.

Holding throughout (assay type): functional
Test [1] deals with Mycobacterium tuberculosis. Nature of the test: Antimycobacterial activity against multidrug-resistant Mycobacterium tuberculosis LAM-1 assessed as bacterial growth index at 0.50 uM measured on day 6 by BACTEC MGIT 960TB method relative to control. The essentials:
(§1)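 MDR LAM-1, resistant to INH, RIF, rifabutin and prothionamide, was precultured in BACTEC MGIT vials to GI 300. It was inoculated with compound dilutions made from 1 mg/mL DMSO stocks in 7H9-OADC. Growth index was recorded daily. Day-6 GI was compared with an untreated culture diluted 100-fold (C/100) to set the critical 99% inhibitory concentration. Controls: INH 0.1 μM; moxifloxacin 1.14 μM.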

Test [2] has as its system Mycobacterium tuberculosis. Description: Antimycobacterial activity against multidrug-resistant Mycobacterium tuberculosis LAM-1 assessed as bacterial growth index at 0.25 uM measured on day 6 by BACTEC MGIT 960TB method relative to control. The gist of the method:
as §1

Test [3] relates to Mycobacterium tuberculosis. Nature of the test: Antimycobacterial activity against multidrug-resistant Mycobacterium tuberculosis LAM-1 assessed as bacterial growth index at 2.5 uM measured on day 6 by BACTEC MGIT 960TB method relative to control. The gist of the method: as §1

`CCOC(=O)C1CCc2ncc3c(c2C1)C(=O)C1=C(C3=O)C2CCC1C2` (stereo unspecified): the Growth_index in test [1] is 367; in test [2], 1970.

Regarding `CCOC(=O)C1CCc2ncc3c(c2C1)C(=O)C1=C(C3=O)C2CCC1CC2` (stereo unspecified), the values for the Growth_index in test [1] and in test [2] were 638 and 2382, respectively.

For `CC(C)(C)C1CCc2ncc3c(c2C1)C(=O)C1=C(C3=O)C2CCC1C2` (stereo unspecified), the results for the Growth_index in test [1] and in test [3] were 1982 and 537, respectively.
